Measured values as given in ChEMBL document CHEMBL1152867, “Targeting QseC signaling and virulence for antibiotic development” (Science, 2008).
The source made the active and inactive calls. No cut-off for these calls is given here.

What was measured:
Mus musculus [1] = experiment: Toxicity in CD1 mouse assessed as creatinine levels at 20 mg/kg, po administered daily once for 5 days measured 3 days after final dose; assay type: organism-based; set-up: dose 20 mg/kg, route oral; conditions: in vivo, 72 h
Outline: (§1)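 Female CD-1 mice (~22 g), three per group, given 20 mg/kg by oral gavage once daily for 5 days. Vehicle-only mice served as controls. Animals were weighed and observed daily. Three days after the last dose they were weighed and sacrificed. Blood was taken for chemistry and complete blood counts, and organs were weighed.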

Mus musculus [2] = experiment: Toxicity in CD1 mouse assessed as change in spleen weight at 20 mg/kg, po administered daily once for 5 days measured 3 days after final dose; assay type: organism-based; set-up: dose 20 mg/kg, route oral; conditions: in vivo, 72 h; outline: as §1
Mus musculus [3] = experiment: Toxicity in CD1 mouse assessed as cholesterol levels at 20 mg/kg, po administered daily once for 5 days measured 3 days after final dose; assay type: organism-based; set-up: dose 20 mg/kg, route oral; conditions: in vivo, 72 h; outline: as §1
[4] = tested on: Francisella tularensis subsp. tularensis SCHU S4; experiment: Bacteriostatic activity against Francisella tularensis SCHU S4 at 1 uM; assay type: functional, organism-based
Escherichia coli [5] = experiment: Bactericidal activity against Escherichia coli 8624 at 1 uM in presence of epinephrine; assay type: functional, organism-based
[6] = tested on: Francisella tularensis subsp. tularensis SCHU S4; experiment: Inhibition of virulence gene pdpA expression in Francisella tularensis SCHU S4 at 5 pM by quantitative real-time PCR; assay type: functional, organism-based
Mus musculus [7] = experiment: Toxicity in CD1 mouse assessed as change in body weight at 20 mg/kg, po administered daily once for 5 days measured 3 days after final dose; assay type: organism-based; set-up: dose 20 mg/kg, route oral; conditions: in vivo, 72 h; outline: as §1
Mus musculus [8] = experiment: Toxicity in CD1 mouse assessed as hematocrit content at 20 mg/kg, po administered daily once for 5 days measured 3 days after final dose; assay type: organism-based; set-up: dose 20 mg/kg, route oral; conditions: in vivo, 72 h; outline: as §1
Escherichia coli [9] = experiment: Bacteriostatic activity against Escherichia coli 8624 at 1 uM in presence of epinephrine; assay type: functional, organism-based
Escherichia coli [10] = experiment: Inhibition of epinephrine-induced EspA protein secretion in Escherichia coli 8624 at 5 pM by Western blot; assay type: functional, organism-based
Outline: (§2)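 Secreted proteins in cell-free supernatant were TCA-precipitated and immunoblotted with rabbit polyclonal anti-EspA and anti-EspB, with ECL detection.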

Mus musculus [11] = experiment: Toxicity in CD1 mouse assessed as mean corpuscular volume at 20 mg/kg, po administered daily once for 5 days measured 3 days after final dose; assay type: organism-based; set-up: dose 20 mg/kg, route oral; conditions: in vivo, 72 h; outline: as §1
Escherichia coli [12] = experiment: Antibacterial activity against Escherichia coli infected in New Zealand white rabbit assessed as inhibition of bacterial colonization in cecum at 20 mg/kg administered along with bacterial challenge; assay type: functional, organism-based; set-up: dose 20 mg/kg; conditions: Caecum
Escherichia coli [13] = experiment: Antibacterial activity against Escherichia coli infected in New Zealand white rabbit assessed as inhibition of bacterial colonization in ileum at 20 mg/kg administered 3 hrs post-bacterial challenge; assay type: functional, organism-based; set-up: dose 20 mg/kg
Escherichia coli [14] = experiment: Antibacterial activity against Escherichia coli 8624 assessed as induction of SOS response; assay type: functional, organism-based
Mus musculus [15] = experiment: Toxicity in CD1 mouse assessed as calcium levels at 20 mg/kg, po administered daily once for 5 days measured 3 days after final dose; assay type: organism-based; set-up: dose 20 mg/kg, route oral; conditions: in vivo, 72 h; outline: as §1
Mus musculus [16] = experiment: Toxicity in CD1 mouse assessed as mean corpuscular hemoglobin concentration at 20 mg/kg, po administered daily once for 5 days measured 3 days after final dose; assay type: organism-based; set-up: dose 20 mg/kg, route oral; conditions: in vivo, 72 h; outline: as §1
[17] = biological target: Beta-3 adrenergic receptor (Homo sapiens) (UniProt P13945); experiment: Activation of human beta-3-adrenergic receptor expressed in HEK293 cells assessed as cAMP release at 5 uM; assay type: functional, cell-based
Beta-3 adrenergic receptor (Homo sapiens), sequence (P13945 whole entry, looked up): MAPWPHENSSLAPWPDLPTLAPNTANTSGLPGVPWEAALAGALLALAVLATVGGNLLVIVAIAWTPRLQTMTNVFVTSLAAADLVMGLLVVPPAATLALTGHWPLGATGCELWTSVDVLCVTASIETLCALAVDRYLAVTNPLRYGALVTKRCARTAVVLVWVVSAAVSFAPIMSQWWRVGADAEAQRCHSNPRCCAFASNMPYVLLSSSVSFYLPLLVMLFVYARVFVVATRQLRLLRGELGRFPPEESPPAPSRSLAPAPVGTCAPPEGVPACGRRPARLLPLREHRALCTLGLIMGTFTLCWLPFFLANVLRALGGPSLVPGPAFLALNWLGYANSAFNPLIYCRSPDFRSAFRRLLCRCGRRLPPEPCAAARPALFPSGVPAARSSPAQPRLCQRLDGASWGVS
Outline: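 Live HEK293 cells carried an EPAC-based cAMP BRET reporter and expressed endogenous β2 or exogenous β1 or β3 adrenergic receptors. Cells were exposed to test compound alone at 5 μM. Values are means of triplicates, representative of 3 experiments.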

Escherichia coli [18] = experiment: Inhibition of Escherichia coli attaching-effacing lesions formation in infected human HeLa cells at 5 pM by FAS test; assay type: functional, organism-based
Outline: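 HeLa monolayers on glass coverslips were infected with a 1:100 dilution of overnight LB cultures for 6 h at 37 °C, 5% CO2. Cells were permeabilized with 0.2% Triton X-100 and stained with FITC-phalloidin for actin and propidium iodide for bacteria. Whole fields of ≥6 coverslips per strain were scored for AE lesions by fluorescence microscopy.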

Mus musculus [19] = experiment: Toxicity in CD1 mouse assessed as platelet count at 20 mg/kg, po administered daily once for 5 days measured 3 days after final dose; assay type: organism-based; set-up: dose 20 mg/kg, route oral; conditions: in vivo, 72 h; outline: as §1
Escherichia coli [20] = experiment: Inhibition of [3H]norepinephrine binding to Escherichia coli Qsec at 5 fM by liposome-based scintillation counting assay
Outline: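 Liposomes reconstituted with QseC were loaded with tritiated norepinephrine (5 μM) by freeze-thaw in liquid N2 and held 10 min at room temperature, so unbound signal could diffuse out. They were pelleted at 12,000g for 5 min and counted for tritium. Counts were normalized to liposomes loaded with 5 μM tyrosine. Compound was tested at 5 pM and 5 fM.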

Escherichia coli [21] = experiment: Inhibition of epinephrine-induced Escherichia coli Qsec autophosphorylation at 5 pM by liposome-based SDS-PAGE
Escherichia coli [22] = experiment: Bacteriostatic activity against Escherichia coli 8624 at 1 uM; assay type: functional, organism-based
Mus musculus [23] = experiment: Toxicity in CD1 mouse assessed as triglyceride levels at 20 mg/kg, po administered daily once for 5 days measured 3 days after final dose; assay type: organism-based; set-up: dose 20 mg/kg, route oral; conditions: in vivo, 72 h; outline: as §1
Mus musculus [24] = experiment: Toxicity in C3H HeN mouse at 20 mg/kg, po administered as single dose; assay type: organism-based; set-up: dose 20 mg/kg, route oral; conditions: in vivo
Mus musculus [25] = experiment: Toxicity in CD1 mouse assessed as glucose levels at 20 mg/kg, po administered daily once for 5 days measured 3 days after final dose; assay type: organism-based; set-up: dose 20 mg/kg, route oral; conditions: in vivo, 72 h; outline: as §1
Mus musculus [26] = experiment: Toxicity in CD1 mouse assessed as mean platelet volume at 20 mg/kg, po administered daily once for 5 days measured 3 days after final dose; assay type: organism-based; set-up: dose 20 mg/kg, route oral; conditions: in vivo, 72 h; outline: as §1
[27] = AUC in CD1 mouse at 20 mg/kg, po; assay type: ADME, organism-based; set-up: dose 20 mg/kg, route oral; conditions: plasma
Outline: (§3)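 Terminal cardiac bleeds were taken in groups of three at set times. Plasma was acetonitrile-precipitated with internal standard and analysed by LC/MS/MS against a spiked-plasma standard curve. Parameters came from noncompartmental analysis.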

Escherichia coli [28] = experiment: Inhibition of epinephrine-induced EspB protein secretion in Escherichia coli 8624 at 5 nM by Western blot; assay type: functional, organism-based; outline: as §2
[29] = Terminal half life in CD1 mouse at 20 mg/kg, po; assay type: ADME, organism-based; set-up: dose 20 mg/kg, route oral; conditions: in vivo, read-out: beta t1/2; outline: as §3
Escherichia coli [30] = experiment: Inhibition of AI3-induced Qsec-dependent virulence gene flhDC expression in Escherichia coli at 5 pM by quantitative real-time PCR; assay type: functional, organism-based
Mus musculus [31] = experiment: Toxicity in CD1 mouse assessed as lymphocyte counts at 20 mg/kg, po administered daily once for 5 days measured 3 days after final dose; assay type: organism-based; set-up: dose 20 mg/kg, route oral; conditions: in vivo, 72 h; outline: as §1
Escherichia coli [32] = experiment: Antibacterial activity against Escherichia coli infected in New Zealand white rabbit assessed as inhibition of bacterial colonization in ileum at 20 mg/kg pretreated before 3 hrs of bacterial challenge; assay type: functional, organism-based; set-up: dose 20 mg/kg

With `O=S(=O)(Nc1ccccc1)c1ccc(NC(=S)Nc2ccccc2)cc1` the Activity (Mus musculus [1]) was 0.2 mg/dL, the Activity (Mus musculus [2]) was “Non-toxic” and the Activity (Mus musculus [3]) was 122 mg/dL. The Activity [4] was “inactive”, the Activity (Escherichia coli [5]) was “inactive” and the Activity [6] was “Active”. For the same compound, the Activity (Mus musculus [7]) was “Non-toxic”, the Activity (Mus musculus [8]) was 38.5% and the Activity (Escherichia coli [9]) was “inactive”. For the same compound, the Activity (Escherichia coli [10]) was “Active”, the Activity (Mus musculus [11]) was 51.7 fL and the Activity (Escherichia coli [12]) was “inactive”. The Activity (Escherichia coli [13]) was “inactive”, the Activity (Escherichia coli [14]) was “inactive” and the Activity (Mus musculus [15]) was 9.6 mg/dL. The Activity (Mus musculus [16]) was 31.3 g/dL, the Activity [17] was “inactive” and the Activity (Escherichia coli [18]) was “Active”. For the same compound, the Activity (Mus musculus [19]) was 1075 K/uL, the Activity (Escherichia coli [20]) was “inactive” and the Activity (Escherichia coli [21]) was “inactive”. The Activity (Escherichia coli [22]) was “inactive”, the Activity (Mus musculus [23]) was 99.3 mg/dL and the Activity (Mus musculus [24]) was “Non-toxic”. The Activity (Mus musculus [25]) was 287 mg/dL, the Activity (Mus musculus [26]) was 5 fL and the AUC [27] was 3470 ng·h/mL. For the same compound, the Activity (Escherichia coli [28]) was “Active”, the half-life [29] was 4.92 h and the Activity (Escherichia coli [30]) was “Active”. For the same compound, the Activity (Mus musculus [31]) was 82% and the Activity (Escherichia coli [32]) was “inactive”.
